Results from publication PMC4137555 (Methods in enzymology, 2011).
“And” between values parts separate entries of the source, which are not always exact repeats. Equal values may be shown once. Ends that are not written are not given here. Peptide text beside a SMILES is read from it. * marks the point of attachment. Dansyl = CN(C)c1cccc2c(S(=O)(=O)*)cccc12

T1: Tiam2 PDZ domain (Homo sapiens, UniProt Q8IVF5)
T1 sequence (Q8IVF5 890-976 limits assumed): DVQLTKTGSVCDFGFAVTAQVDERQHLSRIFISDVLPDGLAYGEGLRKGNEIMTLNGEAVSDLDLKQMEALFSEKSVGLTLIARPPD

T2: KP-4E-Sdc1 peptide
T2 chain: Dansyl-QEEYYA


What was measured:
[1] = target: Tiam1 PDZ domain (wild-type) (Homo sapiens, UniProt Q13009); format: binding; details: for Kd: SD; for ΔGb (free energy of binding): calculated from the dissociation constant, error by error propagation, 25 °C; for ΔΔGb: ΔΔGb = ΔGb(Core) − ΔGb(peptide); for Σ Singles: sum of the ΔΔGb of the two single-mutant peptides; for binding to the Tiam1 PDZ domain (in words): unpublished data of the authors
In short: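 His6-tagged Tiam1 PDZ domain expressed in E. coli BL21(DE3), purified by nickel-chelate and size-exclusion chromatography, tag removed with rTEV. N-terminally dansylated peptides (2 or 5 μM) in 20 mM PO4, 50 mM NaCl, 0.5 mM EDTA, pH 6.8, at 25 °C; PDZ added in 20–30 steps. Anisotropy read at λex 340/λem 555 nm and fit hyperbolically. Triplicate titrations, mean Kd ± standard deviation.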

Tiam2 PDZ domain = target: T1, Tiam2 PDZ domain; experiment: Peptide binding to the Tiam2 PDZ domain; details: unpublished data of the authors
Model peptide = details: cited from earlier work
KP-4E-Sdc1 peptide = target: T2, KP-4E-Sdc1 peptide; experiment: fluorescence anisotropy

Tiam1 PDZ domain (wild-type), sequence (Q13009 841-930 limits assumed): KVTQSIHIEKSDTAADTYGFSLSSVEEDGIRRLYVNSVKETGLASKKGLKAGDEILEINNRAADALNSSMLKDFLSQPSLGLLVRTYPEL

Row | Molecule | Kd [1] [µM] | ΔGb (free energy of binding) [1] [kcal/mol] | ΔΔGb [1] [kcal/mol] | further results
1 | CN(C)c1cccc2c(S(=O)(=O)N[C@@H](CO)C(=O)N[C@@H](CO)C(=O)N[C@@H](CCC(N)=O)C(=O)N[C@@H](CCCCN)C(=O)N[C@@H](CCC(=O)O)C(=O)N[C@@H](Cc3ccc(O)cc3)C(=O)N[C@@H](Cc3ccc(O)cc3)C(=O)N[C@@H](Cc3ccccc3)C(=O)O)cccc12 [AP0F–Caspr4] (Dansyl-SSQKEYYF-OH) | 89 ± 5 | -5.52 ± 0.06 | -0.17 ± 0.08 | 
2 | CN(C)c1cccc2c(S(=O)(=O)N[C@@H](CCC(=O)O)C(=O)N[C@@H](CC(N)=O)C(=O)N[C@@H](CCC(N)=O)C(=O)N[C@@H](CCCCN)C(=O)N[C@@H](CCC(=O)O)C(=O)N[C@@H](Cc3ccc(O)cc3)C(=O)N[C@@H](Cc3ccccc3)C(=O)N[C@@H](Cc3ccccc3)C(=O)O)cccc12 [Caspr4] (Dansyl-ENQKEYFF-OH) | 19 ± 0.4 | -6.43 ± 0.02 | -1.09 ± 0.05 | ΔΔΔGint (interaction energy, double-mutant cycle) ([1]; double-mutant cycle of evolved peptides: Core, two single mutants, double mutant): -0.51 kcal/mol and -0.51 ± 0.08 kcal/mol; Σ Singles [1]: -0.57 ± 0.09 kcal/mol; binding to the Tiam1 PDZ domain (in words) [1]: bound the Tiam1 PDZ domain; binding to the Tiam2 PDZ domain (in words) (Tiam2 PDZ domain): bound the PDZ domain tightly
3 | C[C@H](NC(=O)[C@H](Cc1ccc(O)cc1)NC(=O)[C@H](Cc1ccc(O)cc1)NC(=O)[C@H](CCC(=O)O)NC(=O)[C@H](CCC(=O)O)NC(=O)[C@H](CCC(N)=O)NC(=O)[C@H](CO)NC(=O)[C@H](CO)NS(=O)(=O)c1cccc2c(N(C)C)cccc12)C(=O)O [KP−4E–Sdc1] (Dansyl-SSQEEYYA-OH) | 40 ± 2 | -5.99 ± 0.06 | -0.65 ± 0.07 | 
4 | C[C@H](NC(=O)[C@H](Cc1ccccc1)NC(=O)[C@H](Cc1ccc(O)cc1)NC(=O)[C@H](CCC(=O)O)NC(=O)[C@H](CCCCN)NC(=O)[C@H](CCC(N)=O)NC(=O)[C@H](CO)NC(=O)[C@H](CO)NS(=O)(=O)c1cccc2c(N(C)C)cccc12)C(=O)O [YP−1F–Caspr4] (Dansyl-SSQKEYFA-OH) | 60.1 ± 0.6 | -5.75 ± 0.01 | -0.40 ± 0.05 | 
5 | C[C@H](NC(=O)[C@H](Cc1ccc(O)cc1)NC(=O)[C@H](Cc1ccccc1)NC(=O)[C@H](CCC(=O)O)NC(=O)[C@H](CCCCN)NC(=O)[C@H](CCC(N)=O)NC(=O)[C@H](CO)NC(=O)[C@H](CO)NS(=O)(=O)c1cccc2c(N(C)C)cccc12)C(=O)O [YP−2F–Sdc1] (Dansyl-SSQKEFYA-OH) | 106 ± 7 | -5.42 ± 0.07 | -0.07 ± 0.08 | 
6 | NKDKEYYVCOOH [Neurexin1, reference compound] |  |  |  | binding to the Tiam2 PDZ domain (in words) (Tiam2 PDZ domain): bound the PDZ domain tightly
7 | SSRKEYYACOOH [Model peptide, reference compound] |  | -5.38 ± 0.05 |  | 
8 | TKQEEFYACOOH [Syndecan1] |  | -6.23 ± 0.03 | -0.88 ± 0.06 | Σ Singles [1]: -0.71 ± 0.11 kcal/mol; binding to the Tiam1 PDZ domain (in words) [1]: bound the Tiam1 PDZ domain
9 | Tiam1 PDZ (from UniProt Q13009) |  |  |  | Kd (Model peptide): 112 µM
10 | Tiam1 PDZ (protein) VTQSIHIEKSDTAADTYGFSLSSVEEDGIRRLYVNSVKETGLASKKGLKAGDEILEINNRAADALNSSML |  |  |  | Kd (KP-4E-Sdc1 peptide): 40 µM
